The values that follow come from ChEMBL document CHEMBL1125062, “Structure-activity relationships for the carboxy-terminus truncated analogues of angiotension II, a new class of angiotensin II antagonists” (J Med Chem, 1990).

The species named for one test is Oryctolagus cuniculus. Put plainly: In vitro myotropic property on the isolated rabbit aorta, expressed as pA2. The format is functional. To be noted: read-out: pA2 (converted). The gist of the method: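 Aortic rings from male New Zealand white rabbits (2-2.5 kg) equilibrated 1 h, then set at ~1 g passive tension. Paired rings were used: one received cumulative AII, the other AII with the peptide added 5 min before. AII was given at 30-min intervals with Krebs washes. Responses were taken as % of control maximal contraction, and pA2 was derived by Schild analysis.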

The subject of test [1] is Rattus norvegicus. In words: Variation of MAP induced bolus injection of 100 ug/kg of compound during infusion in rat reported as % of control (100) at a dose of 10 ug/kg. The format is functional. The gist of the method: (§1)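 Same ganglion-blocked, Inactin-anaesthetized rat preparation, with MAP recorded via femoral artery catheter. Antagonist was infused iv for 20 min at 10, 30, 60 or 100 µg/kg per min before AII 30 ng/kg iv bolus challenge. After infusion stopped, AII was repeated at 5-10-min intervals for 1 h. The pressor response was expressed as % of control at 5-60 min, mean ± SEM, n = 2-6.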

For test [2], the system named is Rattus norvegicus. In words: Percentage of pressor response to antagonize the effect of bolus injection of compound at a dose of 30 ug/kg per min in rat. The format is functional.
Test [3] concerns Rattus norvegicus. In words: Variation in mean arterial pressure after 10 min of antagonist infusion at a dose of 10 ug/kg.
Test [4] deals with Rattus norvegicus. Put plainly: In vivo activity to antagonize the effect of bolus injection of compound at 30 ug/kg in rat. The format is functional. To be noted: in the assay text read “angiotensin II at 30 ng/kg” for “compound at 30 ug/kg”. The gist of the method:
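Male Sprague-Dawley rats (240-400 g) under Inactin (100 mg/kg ip), ganglion-blocked with mecamylamine 3 mg/kg iv and atropine ip. AII 30 ng/kg iv bolus was given four times at 10-min intervals as baseline. Peptide was infused iv for 20 min, then AII was rechallenged. Endpoint was the smallest infusion dose (µg/kg per min) fully blocking the bolus, with time to ~50% recovery after infusion stopped.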

For test [5], the system named is Rattus norvegicus. In words: Variation of MAP induced bolus injection of 60 ug/kg of compound during infusion in rat reported as % of control (100) at a dose of 10 ug/kg. The format is functional. The gist of the method:
as §1

Test [6] deals with Rattus norvegicus. Put plainly: Drinking water response evaluated in conscious rat at a dose of 2500 pmol icv. The format is functional. A digest of the protocol: (§2)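 Conscious Sprague–Dawley rats given AII 100 pmol icv to induce water drinking. Test peptide was given icv at 500 or 2500 pmol, and the drinking response was recorded.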
In test [7] the test system is Rattus norvegicus. In words: Percentage of pressor response to antagonize the effect of bolus injection of compound at a dose of 30 ug/kg/min in rat. The format is functional.
In test [8] the test system is Rattus norvegicus. Put plainly: Drinking water response evaluated in conscious rat at a dose of 500 pmol icv. The format is functional. A digest of the protocol: as §2
In test [9] the test system is Rattus norvegicus. In words: Variation in mean arterial pressure after 40 min of antagonist infusion at a dose of 10 ug/kg.
In test [10] the test system is Rattus norvegicus. Put plainly: Variation in mean arterial pressure after 5 min of antagonist infusion at a dose of 10 ug/kg.
The subject of test [11] is Rattus norvegicus. In words: Variation in mean arterial pressure after 20 min of antagonist infusion at a dose of 10 ug/kg.
Test [12] concerns Rattus norvegicus. Put plainly: Variation in mean arterial pressure after 60 min of antagonist infusion at a dose of 10 ug/kg.
Test [13] has as its system Rattus norvegicus. Put plainly: In vivo activity to antagonize the effect of bolus injection of angiotensin II at 30 ng/kg in rat.
The subject of test [14] is Rattus norvegicus. The test is described as above. This is another data set of the same source.
The species named for test [15] is Rattus norvegicus. Put plainly: In vitro myotropic property in rat isolated uterus, expressed as pA2. The format is functional. As to conditions: read-out: pA2 (converted).
For test [16], the species on record is Rattus norvegicus. Put plainly: In vitro myotropic property in rat stomach, expressed as pA2. The format is functional. To be noted: read-out: pA2 (converted).
Test [17] relates to Rattus norvegicus. In words: Variation of MAP induced bolus injection of 30 ng/kg of compound during infusion in rat reported as % of control (100) at a dose of 30 ug/kg. To be noted: in the assay text read “10 ug/kg” for “30 ug/kg”. The format is functional. The gist of the method:
as §1

In test [18] the test system is Rattus norvegicus. In words: Variation in mean arterial pressure after 40 min of antagonist infusion at a dose of 30 ug/kg.
The test system of test [19] is Rattus norvegicus. In words: Variation in mean arterial pressure after 5 min of antagonist infusion at a dose of 10 ug/kg. The source holds these as a separate data set.
For test [20], the system named is Rattus norvegicus. In words: Variation in mean arterial pressure after 20 min of antagonist infusion at a dose of 10 ug/kg. This is another data set of the same source.
Test [21] deals with Rattus norvegicus. In words: Variation in mean arterial pressure after 10 min of antagonist infusion at a dose of 10 ug/kg. The source holds these as a separate data set.
For test [22], the system named is Rattus norvegicus. In words: Variation in mean arterial pressure after 60 min of antagonist infusion at a dose of 10 ug/kg. This is another data set of the same source.
Test [23] has as its system Rattus norvegicus. In words: Variation in mean arterial pressure after 40 min of antagonist infusion at a dose of 10 ug/kg. The source holds these as a separate data set.

Where a SMILES comes first, the peptide text is derived from it. [ ]: non-standard residue; d: D form. Sar = CNCC(=O)O

Regarding `CC[C@H](C)[C@H](NC(=O)[C@H](Cc1ccc(O)cc1)NC(=O)[C@@H](NC(=O)[C@H](CCCN=C(N)N)NC(=O)CNC)C(C)C)C(=O)N[C@@H](Cc1c[nH]cn1)C(=O)N1CCC[C@H]1C(=O)O` [listing 1 of 2 here], in the test listed under Oryctolagus cuniculus, the Kb is 31.6 nM.
In the test with Rattus norvegicus [1], `CC[C@H](C)[C@H](NC(=O)[C@H](Cc1ccc(O)cc1)NC(=O)[C@@H](NC(=O)[C@H](CCCN=C(N)N)NC(=O)CNC)C(C)C)C(=O)N[C@@H](Cc1c[nH]cn1)C(=O)N1CCC[C@H]1C(=O)O` [listing 2 of 2 here] came in with a Control of 9%. In the test on Rattus norvegicus [2], this molecule yielded an Agonist activity of 45%. Moreover, the Pressor response, % of control in the test with Rattus norvegicus [3] came out at 36%. The molecule also displayed an Antagonist activity in the test on Rattus norvegicus [4] of more than 100 µg/min/kg.
Regarding `CC[C@H](C)[C@H](NC(=O)[C@H](Cc1ccc(O)cc1)NC(=O)[C@@H](NC(=O)[C@H](CCCN=C(N)N)NC(=O)CNC)C(C)C)C(=O)N[C@@H](Cc1c[nH]cn1)C(=O)N1CCC[C@H]1C(N)=O` [listing 1 of 2 here], the Kb in the test filed under Oryctolagus cuniculus is 25.1 nM.
With `CC[C@H](C)[C@H](NC(=O)[C@H](Cc1ccc(O)cc1)NC(=O)[C@@H](NC(=O)[C@H](CCCN=C(N)N)NC(=O)CNC)C(C)C)C(=O)N[C@@H](Cc1c[nH]cn1)C(=O)N1CCC[C@H]1C(N)=O` [listing 2 of 2 here], the Control with Rattus norvegicus [5] came to 6%. Further, the Water intake in the test on Rattus norvegicus [6] is on record as 10.8 ml 20min-1; in the test on Rattus norvegicus [8] it was 10 ml 20min-1. In the test with Rattus norvegicus [4], the Antagonist activity was 60 µg/min/kg. The molecule further registered an Agonist activity in the test with Rattus norvegicus [7] of 60%.
Turning to `CC[C@H](C)[C@H](NC(=O)[C@H](Cc1ccc(OC)cc1)NC(=O)[C@@H](NC(=O)[C@H](CCCN=C(N)N)NC(=O)CNC)C(C)C)C(=O)N[C@@H](Cc1c[nH]cn1)C(=O)N1CCC[C@H]1C(N)=O` [listing 1 of 2 here], the Kb in the test listed under Oryctolagus cuniculus was 20 nM.
For `CC[C@H](C)[C@H](NC(=O)[C@H](Cc1ccc(OC)cc1)NC(=O)[C@@H](NC(=O)[C@H](CCCN=C(N)N)NC(=O)CNC)C(C)C)C(=O)N[C@@H](Cc1c[nH]cn1)C(=O)N1CCC[C@H]1C(N)=O` [listing 2 of 2 here], the Pressor response, % of control with Rattus norvegicus [9] came out at 91%; in the test on Rattus norvegicus [3], 86%; in the test on Rattus norvegicus [11], 89%. The molecule also came in with a Control in the test on Rattus norvegicus [1] of 19%. Moreover, the MAP with Rattus norvegicus [10] worked out at 70%; with Rattus norvegicus [12] it was 100%. Besides, the Antagonist activity in the test with Rattus norvegicus [4] is more than 100 µg/min/kg. For the same molecule, in the test with Rattus norvegicus [7], the Agonist activity turned out to be 65%.
In the test on Rattus norvegicus [8], `CC[C@H](C)[C@H](NC(=O)[C@H](Cc1ccc(O)cc1)NC(=O)[C@@H](NC(=O)[C@H](CCCN=C(N)N)NC(=O)[C@@H](N)CC(=O)O)C(C)C)C(=O)N[C@@H](Cc1c[nH]cn1)C(=O)N1CCC[C@@H]1C(=O)O` displayed a Water intake of 6.1 ml 20min-1. The Antagonist activity in the test with Rattus norvegicus [13] was more than 300 µg/min/kg. Also, the Kb in the test listed under Oryctolagus cuniculus was more than 1000 nM.
For the molecule `CC[C@H](C)[C@H](NC(=O)[C@H](Cc1ccc(OC)cc1)NC(=O)[C@@H](NC(=O)[C@H](CCCN=C(N)N)NC(=O)CNC)C(C)C)C(=O)N[C@@H](Cc1c[nH]cn1)C(=O)N1CCC[C@H]1C(=O)N[C@@H](Cc1ccccc1)C(=O)O`, the Antagonist activity with Rattus norvegicus [14] is 30 µg/min/kg. For the same molecule, in the test on Rattus norvegicus [2], the Agonist activity came to 60%. In the test with Rattus norvegicus [8], this molecule displayed a Water intake of 3.1 ml 20min-1. Also, the Kb in the test filed under Rattus norvegicus [15] is 25.1 nM.
Consider `CNCC(=O)N[C@@H](CCCN=C(N)N)C(=O)N[C@H](C(=O)N[C@@H](Cc1ccc(O)cc1)C(=O)N[C@H](C(=O)N[C@@H](Cc1c[nH]cn1)C(=O)N1CCC[C@H]1C(=O)N[C@@H](C)C(=O)O)C(C)C)C(C)C` [listing 1 of 2 here], for which, in the test listed under Rattus norvegicus [16], the Kb was 5.01 nM.
As to `CNCC(=O)N[C@@H](CCCN=C(N)N)C(=O)N[C@H](C(=O)N[C@@H](Cc1ccc(O)cc1)C(=O)N[C@H](C(=O)N[C@@H](Cc1c[nH]cn1)C(=O)N1CCC[C@H]1C(=O)N[C@@H](C)C(=O)O)C(C)C)C(C)C` [listing 2 of 2 here], the Pressor response, % of control in the test on Rattus norvegicus [9] was 96%; in the test on Rattus norvegicus [3], 50%; with Rattus norvegicus [18], 96%; with Rattus norvegicus [11] it was 78%. Besides, the Control with Rattus norvegicus [1] (in the assay text read “30 ng/kg of angiotensin II” for “100 ug/kg of compound”) and in the test on Rattus norvegicus [17] was 0% in each case. The MAP in the test with Rattus norvegicus [10] came out at 29%; with Rattus norvegicus [12], 94%. The Antagonist activity in the test on Rattus norvegicus [4] was 10 µg/min/kg.
As for `CC[C@H](C)[C@H](NC(=O)[C@H](Cc1ccc(O)cc1)NC(=O)[C@@H](NC(=O)[C@H](CCCN=C(N)N)NC(=O)[C@@H](N)CC(=O)O)C(C)C)C(=O)N[C@@H](Cc1c[nH]cn1)C(=O)N(C)CC(N)=O` (H-DRVYIH[Sar]-NH2), the Kb in the test listed under Oryctolagus cuniculus was more than 1000 nM.
Regarding `CC[C@H](C)[C@H](NC(=O)[C@H](Cc1ccc(O)cc1)NC(=O)[C@@H](NC(=O)[C@H](CCCN=C(N)N)NC(=O)CNC)C(C)C)C(=O)N[C@@H](Cc1c[nH]cn1)C(N)=O` (H-[Sar]RVYIH-NH2), in the test listed under Oryctolagus cuniculus, the Kb is more than 1000 nM.
With `CC[C@H](C)[C@H](NC(=O)[C@H](Cc1ccc(O)cc1)NC(=O)[C@@H](NC(=O)[C@H](CCCN=C(N)N)NC(=O)CNC)C(C)C)C(=O)N[C@@H](Cc1c[nH]cn1)C(=O)N(C)C` (H-[Sar]RVYIH-NMe2) [listing 1 of 2 here], in the test filed under Oryctolagus cuniculus, the Kb was 89.1 nM.
Take `CC[C@H](C)[C@H](NC(=O)[C@H](Cc1ccc(O)cc1)NC(=O)[C@@H](NC(=O)[C@H](CCCN=C(N)N)NC(=O)CNC)C(C)C)C(=O)N[C@@H](Cc1c[nH]cn1)C(=O)N(C)C` (H-[Sar]RVYIH-NMe2) [listing 2 of 2 here]: the Pressor response, % of control in the test on Rattus norvegicus [19] came out at 10%; in the test with Rattus norvegicus [20], 28%; in the test with Rattus norvegicus [21], 13%; in the test with Rattus norvegicus [23] it was 67%. For the same molecule, the Control with Rattus norvegicus [1] is 5%. Moreover, the Agonist activity in the test with Rattus norvegicus [2] came to 50%. Besides, the Antagonist activity in the test on Rattus norvegicus [4] came to 100 µg/min/kg. In the test on Rattus norvegicus [22], this molecule yielded an MAP of 82%.
`CC[C@H](C)[C@H](NC(=O)[C@H](Cc1ccc(O)cc1)NC(=O)[C@@H](NC(=O)[C@H](CCCN=C(N)N)NC(=O)CNC)C(C)C)C(=O)N[C@@H](Cc1c[nH]cn1)C(=O)NCC(N)=O` (H-[Sar]RVYIHG-NH2): the Kb in the test filed under Oryctolagus cuniculus was more than 1000 nM.
For the molecule `CC[C@H](C)[C@H](NC(=O)[C@H](Cc1ccc(O)cc1)NC(=O)[C@@H](NC(=O)[C@H](CCCN=C(N)N)NC(=O)CNC)C(C)C)C(=O)N[C@@H](Cc1c[nH]cn1)C(=O)N(C)CC(N)=O` (H-[Sar]RVYIH[Sar]-NH2), in the test listed under Oryctolagus cuniculus, the Kb was more than 1000 nM.
H-DRVYIH-NH2: the Kb in the test filed under Oryctolagus cuniculus is more than 1000 nM.
